Positions count from the first letter of the chain named. Active and inactive are the calls of the source. No cut-off for these calls is given here.
Legend:
[1] = target: T1, 4,4'-diapophytoene desaturase (4,4'-diaponeurosporene-forming) (Staphylococcus aureus (strain Newman), UniProt O07855); experiment: Inhibition of CrtN in Staphylococcus aureus Newman assessed as reduction in staphyloxanthin levels after 48 hrs by spectrophotometric method-based pigment inhibition assay; set-up: species or system Staphylococcus aureus subsp. aureus str. Newman
T1 sequence (O07855 whole entry): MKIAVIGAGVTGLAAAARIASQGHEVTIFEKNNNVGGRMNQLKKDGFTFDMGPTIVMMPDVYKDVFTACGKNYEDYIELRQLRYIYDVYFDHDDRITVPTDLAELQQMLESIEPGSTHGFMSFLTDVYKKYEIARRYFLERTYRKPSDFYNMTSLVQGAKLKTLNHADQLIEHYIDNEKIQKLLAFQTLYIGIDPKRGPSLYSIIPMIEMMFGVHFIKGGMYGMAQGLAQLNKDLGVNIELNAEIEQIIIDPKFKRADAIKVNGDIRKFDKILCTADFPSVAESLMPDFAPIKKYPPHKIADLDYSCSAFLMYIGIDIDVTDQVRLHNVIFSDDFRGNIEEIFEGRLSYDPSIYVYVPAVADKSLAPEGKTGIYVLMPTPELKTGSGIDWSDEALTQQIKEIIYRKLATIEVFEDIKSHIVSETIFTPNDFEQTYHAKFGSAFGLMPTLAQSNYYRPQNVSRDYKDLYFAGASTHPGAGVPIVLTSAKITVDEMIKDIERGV

[2] = target: T2, 4,4'-diapophytoene desaturase (4,4'-diaponeurosporene-forming) (Staphylococcus aureus (strain MW2), UniProt Q8NUQ6); experiment: Inhibition of CrtN in methicillin-resistant Staphylococcus aureus USA400 MW2 assessed as reduction in staphyloxanthin levels after 48 hrs by spectrophotometric method-based pigment inhibition assay; set-up: species or system Staphylococcus aureus subsp. aureus MW2
T2 sequence (Q8NUQ6 whole entry): T1 sequence (O07855 whole entry) with R500Q

[3] = Inhibition of CrtN in methicillin-resistant Staphylococcus aureus NRS271 assessed as reduction in staphyloxanthin levels after 48 hrs by spectrophotometric method-based pigment inhibition assay
[4] = tested on: HepG2; experiment: Cytotoxicity against human HepG2 cells after 43 hrs by Alamar blue dye-based fluorescence assay; type: cell-based; details: HepG2, 43 h
[5] = target: T1, 4,4'-diapophytoene desaturase (4,4'-diaponeurosporene-forming); experiment: Inhibition of Staphylococcus aureus Newman 6His-tagged CrtN expressed in Escherichia coli BL21 (DE3)/pET28a::CrtN assessed as reduction in staphyloxanthin levels using diapophytoene as substrate after overnight incubation by spectrophotometric analysis; set-up: species or system Staphylococcus aureus subsp. aureus str. Newman
[6] = tested on: Nannizzia gypsea; experiment: In vitro antifungal activity against Microsporum gypseum after 7 days by serial dilution method; type: functional; details: 168 h
[7] = tested on: Trichophyton verrucosum; experiment: In vitro antifungal activity against Trichophyton verrucosum after 7 days by serial dilution method; type: functional; details: 168 h
[8] = tested on: Trichophyton mentagrophytes; experiment: In vitro antifungal activity against Trichophyton mentagrophytes after 7 days by serial dilution method; type: functional; details: 168 h
[9] = tested on: Staphylococcus aureus; experiment: Antibacterial activity against methicillin-resistant Staphylococcus aureus USA400 MW2 assessed as change in bacterial growth at 0.2 mM […]; type: functional
[10] = tested on: Staphylococcus aureus; experiment: Antibacterial activity against methicillin-resistant Staphylococcus aureus USA300 LAC assessed as change in bacterial growth at 0.2 mM […]; type: functional
[11] = tested on: Staphylococcus aureus; experiment: Antibacterial activity against methicillin-resistant Staphylococcus aureus NRS271 assessed as change in bacterial growth at 0.2 mM […]; type: functional
[12] = tested on: Staphylococcus aureus; experiment: In vivo anti-virulence activity against Staphylococcus aureus Newman infected in BALB/c mouse model assessed as reduction in bacterial load in heart at 0.4 mg bid for 3.5 days administered intraperitoneally 6 hrs post infection by serial dilution method; type: functional, organism-based
Method in brief: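 Mice (n=10 per group) got 2.3 × 10^7 CFU S. aureus Newman by retro-orbital injection. Compound was given intraperitoneally b.i.d., either 24 h before infection (4.5 d) or 6 h after infection (3.5 d). Mice were sacrificed after 4.5 d and CFU counted in kidneys and hearts. Groups were compared by two-tailed Mann-Whitney test.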

[13] = tested on: Staphylococcus aureus; experiment: In vivo anti-virulence activity against methicillin-resistant Staphylococcus aureus Mu50 infected in BALB/c mouse model assessed as reduction in bacterial load in kidneys at 0.1 mg bid for 3.5 days administered intraperitoneally 6 hrs post infection by serial dilution method; type: functional; set-up: scale not given: the % may be the effect or the level left
Method in brief: (§1)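 Mice (n=10 per group) infected retro-orbitally with S. aureus Mu50 (1.1 × 10^9 or 1.3 × 10^9 CFU) or NRS271 (2.3 × 10^8 CFU). Compound given i.p. b.i.d., either 6 h after infection for 3.5 d or 24 h before infection for 4.5 d. Mice killed after 4.5 d; log10 CFU per organ counted in kidneys and hearts. Two-tailed Mann−Whitney test.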

[14] = tested on: Staphylococcus aureus; experiment: In vivo anti-virulence activity against methicillin-resistant Staphylococcus aureus Mu50 infected in BALB/c mouse model assessed as reduction in bacterial load in heart at 0.4 mg bid for 4.5 days administered intraperitoneally 24 hrs prior to infection by serial dilution method; type: functional; set-up: scale not given: the % may be the effect or the level left; method in brief: as §1
[15] = tested on: Staphylococcus aureus; experiment: In vivo anti-virulence activity against methicillin-resistant Staphylococcus aureus NRS271 infected in BALB/c mouse model assessed as reduction in bacterial load in kidneys at 0.4 mg bid for 4.5 days administered intraperitoneally 24 hrs prior to infection by serial dilution method; type: functional; set-up: scale not given: the % may be the effect or the level left; method in brief: as §1
[16] = tested on: Staphylococcus aureus; experiment: In vivo anti-virulence activity against methicillin-resistant Staphylococcus aureus NRS271 infected in BALB/c mouse model assessed as reduction in bacterial load in kidneys at 0.1 mg bid for 4.5 days administered intraperitoneally 24 hrs prior to infection by serial dilution method; type: functional; set-up: scale not given: the % may be the effect or the level left; method in brief: as §1
[17] = tested on: Staphylococcus aureus; experiment: In vivo anti-virulence activity against methicillin-resistant Staphylococcus aureus NRS271 infected in BALB/c mouse model assessed as reduction in bacterial load in kidneys at 0.1 mg bid for 3.5 days administered intraperitoneally 6 hrs post infection by serial dilution method; type: functional; set-up: scale not given: the % may be the effect or the level left; method in brief: as §1
[18] = tested on: Staphylococcus aureus; experiment: In vivo anti-virulence activity against methicillin-resistant Staphylococcus aureus NRS271 infected in BALB/c mouse model assessed as reduction in bacterial load in heart at 0.1 mg bid for 4.5 days administered intraperitoneally 24 hrs prior to infection by serial dilution method; type: functional; set-up: scale not given: the % may be the effect or the level left; method in brief: as §1
[19] = tested on: Staphylococcus aureus; experiment: In vivo anti-virulence activity against methicillin-resistant Staphylococcus aureus NRS271 infected in BALB/c mouse model assessed as reduction in bacterial load in heart at 0.4 mg bid for 3.5 days administered intraperitoneally 6 hrs post infection by serial dilution method; type: functional; set-up: scale not given: the % may be the effect or the level left; method in brief: as §1

Structure (SMILES) | IC50 [1] [nM] | IC50 [2] [nM] | IC50 [3] [nM] | IC50 [4] [nM] | IC50 [5] [nM] | MIC80 [6] [µg/mL] | MIC80 [7] [µg/mL] | MIC80 [8] [µg/mL] | Activity [9] | Activity [10] | Activity [11] | Activity [12] | Activity [13] [%] | Activity [14] [%] | Activity [15] [%] | Activity [16] [%] | Activity [17] [%] | Activity [18] [%] | Activity [19] [%]
CN(C/C=C/c1ccc(-c2ccccc2)cc1)Cc1coc2ccccc12.Cl | 2 | 7.9 | 5.6 | 106000 | 400 | 32 | > 64 | > 64 | inactive | inactive | inactive | Active | >95 | >95 | >95 | >95 | >95 | >95 | >95
CN(C/C=C/c1ccc(-c2ccccc2)cc1)Cc1cccc2cc[nH]c12.Cl | 3.3 | 8 | 10.1 | 21900 | 200 | > 64 | > 64 | > 64 | inactive | inactive | inactive | inactive | >95 | >95 | >95 | >95 | >95 | >95 | >95

Reference: ChEMBL document CHEMBL4024779, “Novel Terminal Bipheny-Based Diapophytoene Desaturases (CrtN) Inhibitors as Anti-MRSA/VISR/LRSA Agents with Reduced hERG Activity” (J Med Chem, 2018)
